Shown are actives, neighbours in structure and some others; about 3.7% of the full set was active somewhere.
KCNQ1 act – potentiators or activators of KCNQ1 channel, primary screen, cell-based, thallium flux, high-throughput; CHO-K1 KCNQ1, thallium flux FluxOR fluorescence; stronger effect = higher value; B-score at 10 µM; Potassium voltage-gated channel subfamily KQT member 1 (Homo sapiens), P51787; 310,000 tested, 0.35% active; AID 2648, 2010;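 active = fluorescence ratio B-score, a plate-corrected score, at least three library SD, with initial intensity B-score within 5 SD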
Target sequence (P51787 whole entry, looked up): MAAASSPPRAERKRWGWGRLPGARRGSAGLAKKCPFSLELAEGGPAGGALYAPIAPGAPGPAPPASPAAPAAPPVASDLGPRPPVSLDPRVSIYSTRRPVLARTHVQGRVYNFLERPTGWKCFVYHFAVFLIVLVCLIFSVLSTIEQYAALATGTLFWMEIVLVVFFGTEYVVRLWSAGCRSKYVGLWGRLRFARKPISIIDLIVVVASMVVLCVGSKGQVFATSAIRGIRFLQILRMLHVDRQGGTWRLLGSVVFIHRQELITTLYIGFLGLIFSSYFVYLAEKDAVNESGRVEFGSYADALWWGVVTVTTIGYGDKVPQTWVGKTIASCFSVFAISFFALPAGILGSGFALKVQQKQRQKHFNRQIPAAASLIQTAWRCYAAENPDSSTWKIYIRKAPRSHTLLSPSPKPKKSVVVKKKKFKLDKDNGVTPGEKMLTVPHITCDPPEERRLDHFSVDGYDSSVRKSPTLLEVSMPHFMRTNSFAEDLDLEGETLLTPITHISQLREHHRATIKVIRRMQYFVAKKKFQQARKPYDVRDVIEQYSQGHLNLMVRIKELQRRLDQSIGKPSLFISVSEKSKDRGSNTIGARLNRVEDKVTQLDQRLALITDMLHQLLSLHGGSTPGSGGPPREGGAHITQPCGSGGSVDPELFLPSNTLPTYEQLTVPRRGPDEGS
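Medium – assay buffer, equal DMSO in all wells · Material – CHO-K1 cell line with stable KCNQ1 potassium channel expression · Signal – kinetic FluxOR thallium fluorescence, 10-s 1-Hz baseline, 110-s post-stimulus read · Compound – single concentration per compound, DMSO matched to controls · Schedule – 37 °C overnight plating, 90-min dark dye load, 20-min compound pretreatment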
KCNK3 block – human KCNK3 channel inhibitors, primary screen, CHO cells, FluxOR thallium flux, B-score. Potassium channel subfamily K member 3 (Homo sapiens), O14649. 340,000 tested, 0.84% active. B-score at 10 µM. FluxOR fluorescence; stronger effect = lower value;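 active = B-score under library mean minus 4 SD, starting fluorescence ratio at most library mean plus 5 SD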;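 also: more negative B-score means stronger inhibition of thallium flux through KCNK3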
hERG rescue – hERG rescue from dofetilide block, primary screen, cell-based, CHO-hERG, FluxOR thallium flux, dofetilide IC70; dofetilide IC70 present; activation (rescue from dofetilide block), less the hit threshold, % at 10 µM; 310,000 tested, 0.51% active;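 active = activation above the mean of controls blocked by dofetilide plus 5 SD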;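 also: thallium influx through hERG after potassium depolarization seen as dye fluorescence rise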
KCNQ1 block – inhibitors of human KCNQ1 channel, primary screen, cell-based, thallium flux, high-throughput | CHO-K1 KCNQ1, FluxOR thallium flux fluorescence; stronger effect = higher value | B-score at 10 µM | 310,000 tested, 1.3% active | AID 2642, 2010;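 active = compounds whose thallium flux B-score, printed positive for inhibition, exceeds three library SD while starting fluorescence stays within three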;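 also: channel opened by potassium depolarization with thallium stimulus after 20 min compound exposure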
Kir21 inh – inhibitors of mouse Kir2.1 inward-rectifier potassium channel; Inward rectifier potassium channel 2 (Mus musculus), P35561; HEK293-Kir2.1, FluxOR thallium flux fluorescence; stronger effect = lower value; B-score at 10 µM; 310,000 tested, 0.85% active;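 active = fluorescence ratio B-score at or below minus 3 SD of library scores, with starting-brightness B-score within 2 SD, cut at about -4.2 in these data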;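 also: channel flux triggered by added potassium and thallium sulfate stimulus; B-score of peak minus minimum fluorescence over baseline after thallium stimulus; more negative B-score means stronger Kir2.1 block with less thallium influx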
KCNK9 inh-1 – KCNK9 potassium channel inhibitors, primary screen, HEK293 cells, thallium flux. Potassium channel subfamily K member 9 (Homo sapiens), Q9NPC2. FluxOR thallium flux fluorescence; stronger effect = lower value. B-score at 10 µM. 310,000 tested, 1.2% active. AID 488922, 2010;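 active = ratio B-score over 3 SD below the library mean, with starting fluorescence within 5 SD of its mean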;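 also: negative B-score means less thallium flux so channel inhibition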
hERG inh – hERG channel inhibition, counter-screen for Kir2.1 inhibitor project, cell-based, thallium flux. shares compounds with Kir21 inh. hERG-expressing cells. inhibition, % at 10 µM. 320 tested, 20% active;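 also: host cells are CHO cells stably expressing hERG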
KCNK9 inh-2 – KCNK9 channel inhibition, selectivity assay for Kir2.1 inhibitor project, cell-based. KCNK9-expressing cells, ion flux inhibition. inhibition, % at 10 µM. shares compounds with Kir21 inh. 320 tested, 5% active
Kir2-1 patch inh – mouse Kir2.1 channel blockers, Kir2.1 inhibitor project, cell-based, secondary, automated electrophysiology; Kir2.1 cells, automated patch-clamp current inhibition; shares compounds with Kir21 inh; inhibition, % at 25 µM; 320 tested, 71% active; AID 463252, 2010
KCNQ1 inh valid – KCNQ1 potassium channel inhibitors, confirmation, cell-based, Tl flux, duplicate | shares compounds with KCNQ1 block | KCNQ1 cell line, FluxOR thallium flux fluorescence | inhibition, % at 10 µM | 1,600 tested, 93% active;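 active = primary screen active, with duplicate mean exceeding buffer control mean plus 3 SD of buffer wells, cut at about 28% in these data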
CHO KCNQ1 ctr – thallium flux effects in parental CHO cells, counter-screen for KCNQ1 inhibitor project, cell-based, Tl flux; fluorescence ratio (Tl flux) at 10 µM; shares compounds with KCNQ1 block; 1,600 tested, 21% active; AID 588366, 2011; parental CHO-K1, FluxOR thallium flux fluorescence ratio; stronger effect = lower value; zero means no signal rise above baseline;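 active = mean of duplicate thallium-flux fluorescence ratios in parental host cells more than 5 SD below the buffer control mean, cut at about 0.38 in these data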;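 also: ratio is peak minus minimum fluorescence divided by baseline fluorescence; actives read low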
KCNQ1 ephys val – KCNQ1 channel inhibitors, confirmation, orthogonal assay, cell-based, automated electrophysiology | 490 tested, 20% active | AID 624120, 2012 | KCNQ1-CHO cells, automated patch clamp current | calls only at 10 µM | shares compounds with KCNQ1 block;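 active = KCNQ1 current drop exceeding 3 SD of negative control wells, seen in both duplicate runs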;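 also: steady state current during a 2 s step from -80 to +40 mV; negative values mean current inhibition and positive values mean potentiation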
KCNQ2 spec – KCNQ2 channel inhibition, selectivity assay for KCNQ1 inhibitor project, cell-based | KCNQ2 cells, FluxOR thallium flux fluorescence | AID 651746, 2012 | inhibition, % at 10 µM | shares compounds with KCNQ1 block | 1,600 tested, 71% active;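 active = mean percent inhibition of the KCNQ2 thallium signal more than 5 SD above the buffer-only control wells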;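 also: KCNQ2 expressed in CHO cells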
KCNQ1-KCNE1 inh – KCNQ1/KCNE1 channel inhibition, selectivity assay for KCNQ1 inhibitor project, CHO-K1 cells, thallium flux, FluxOR; shares compounds with KCNQ1 block; FluxOR thallium flux fluorescence; inhibition, % at 10 µM; 1,600 tested, 77% active; AID 652147, 2013;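 active = mean percent inhibition of duplicate wells above the buffer-only control mean plus 3 SD of those controls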
KCNK9 inh conf – KCNK9 potassium channel inhibitors, confirmation, HEK293 cells, thallium flux, duplicate; FluxOR thallium flux fluorescence; inhibition, % at 10 µM; 4,900 tested, 43% active; shares compounds with KCNK9 inh-1;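 active = thallium signal inhibited by more than 5 SD of the compound-free buffer control wells, on both duplicate plates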
Kir21 sel – mouse Kir2.1 channel inhibition, confirmation, selectivity assay for KCNK9 modulator project, cell-based, HEK293, thallium flux; Kir2.1 cells, FluxOR thallium flux fluorescence; inhibition, % at 10 µM; 4,900 tested, 4% active; shares compounds with KCNK9 inh-1;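 active = thallium signal drop more than 5 SD beyond the mean of the no-compound control wells, seen in both duplicate plates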;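 also: signal is fluorescence rise after thallium addition divided by baseline fluorescence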
KCNK9 uninduced – thallium flux in non-induced HEK293 cells, confirmation, counter-screen for KCNK9 inhibitor project, cell-based, second counter screen, non-induced KCNK9-HEK293; shares compounds with KCNK9 inh-1; FluxOR thallium flux; inhibition, % at 10 µM; 4,900 tested, 40% active; AID 492997, 2010;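 active = thallium signal drop beyond 5 SD of the untreated control mean, on both duplicate plates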
KCNK3 inh conf – retest of human KCNK3 channel inhibitors, confirmation, CHO cells, FluxOR thallium flux, triplicate. FluxOR fluorescence; 0% buffer, 100% carvedilol maximal block. AID 651638, 2012. shares compounds with KCNK3 block. 2,400 tested, 99% active. ratio percent of control, % at 10 µM;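 active = ratio percent of control, averaged over triplicates, above buffer control mean plus 5 SD, cut at about 64% in these data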;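 also: ratio is the fluorescence rise from min to max over baseline after thallium stimulus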
KCNK3 uninduced – thallium flux inhibition in non-induced cells, primary screen, counter-screen for KCNK3 inhibitor project, cell-based, non-induced KCNK3 line, FluxOR thallium, triplicate; shares compounds with KCNK3 block; non-induced KCNK3 parental cells; stronger effect = lower value; thallium flux ratio (lower = more inhibition) at 10 µM; 2,400 tested, 40% active; AID 651747, 2012;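 active = thallium flux ratio, averaged over three wells, more than 5 SD below the buffer control mean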;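 also: host cells are CHO cells without KCNK3 induction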
Of the large screens only hits and unclear results are named; the others gave an inactive call (follow-up assays come after a bar, where shown). Unless noted, no rule for the calls is given here.

Cc1noc(C)c1COC(=O)CCN1c2ccccc2Sc2ccccc21	KCNK3 block -9.7, Kir21 inh -7.3 | hERG inh inactive | KCNK9 inh-2 inactive | Kir2-1 patch inh 10% | KCNK3 inh conf 126 | KCNK3 uninduced 0.14
Cc1ccc(C(=O)Nc2cc([N+](=O)[O-])ccc2C)cc1	none
CC(=O)c1ccccc1NC(=O)c1ccc(OCc2c(C)noc2C)cc1	none (no result: KCNQ1 act, hERG rescue, KCNQ1 block, Kir21 inh, KCNK9 inh-1)
CC1Cc2ccccc2N1C(=O)CO/N=C/c1ccccc1OC(F)F (configuration not stated)	none | KCNK9 inh conf inactive | Kir21 sel inactive | KCNK9 uninduced inactive
C=CCc1ccc(OCC(O)CN2CCc3ccccc3C2)c(OC)c1 (configuration not stated)	KCNK3 block -9, Kir21 inh -5.8 | hERG inh 56% | KCNK9 inh-2 inactive | Kir2-1 patch inh 25% | KCNK3 inh conf 103 | KCNK3 uninduced 0.14
CCN(CC)CCN(C(=O)c1ccc2c(c1)OCCO2)c1nc2cc3c(cc2s1)OCO3	KCNQ1 block 7 | KCNQ1 inh valid 50 | CHO KCNQ1 ctr inactive | KCNQ2 spec 81% | KCNQ1-KCNE1 inh 84%
CCN(CC(=O)Nc1ccc(NC(C)=O)cc1)C(=O)C1(c2ccccc2)CC1	none (no result: KCNQ1 act, hERG rescue, KCNQ1 block, Kir21 inh, KCNK9 inh-1)
COc1ccccc1C(=O)Nc1nnc(S(=O)(=O)N(C)Cc2ccccc2)s1	KCNK3 block -12.4, KCNQ1 block 17 | KCNQ1 inh valid 140.0 | CHO KCNQ1 ctr 0.373 | KCNQ2 spec 121.7% | KCNQ1-KCNE1 inh active | KCNK3 inh conf 114.7 | KCNK3 uninduced 0.105
Cc1ccc(CON=C2CCN(c3ncc(C(F)(F)F)cc3Cl)CC2)cc1	none | KCNK9 inh conf inactive | Kir21 sel inactive | KCNK9 uninduced inactive
COc1ccc(CCNC(=O)CSc2nnc3ccc(-c4ccccn4)nn23)cc1	none
O=C(c1cc(COc2ccc3ncccc3c2)on1)N1CCCCCC1	KCNQ1 block 7 | KCNQ1 inh valid 114 | CHO KCNQ1 ctr inactive | KCNQ1 ephys val inactive | KCNQ2 spec 101% | KCNQ1-KCNE1 inh inactive
Cc1ccc(-c2nc3ccccn3c2NCc2ccc3c(c2)OCO3)cc1	KCNK3 block -9.9, KCNQ1 block 10, Kir21 inh -7.1, KCNK9 inh-1 -17 | hERG inh 63% | KCNK9 inh-2 56% | Kir2-1 patch inh inactive | KCNQ1 inh valid 118 | CHO KCNQ1 ctr inactive | KCNQ1 ephys val inactive | KCNQ2 spec 113% | KCNQ1-KCNE1 inh 188% | KCNK9 inh conf 52% | Kir21 sel inactive | KCNK9 uninduced inactive | KCNK3 inh conf 143 | KCNK3 uninduced inactive
CN1/C(=C\C(=O)Nc2cccc(Cl)c2)C(C)(C)c2ccccc21	KCNQ1 block 9, KCNK9 inh-1 -8.22 | KCNQ1 inh valid 120.0 | CHO KCNQ1 ctr inactive | KCNQ1 ephys val inactive | KCNQ2 spec 125.3% | KCNQ1-KCNE1 inh 169.0% | KCNK9 inh conf 45.0% | Kir21 sel inactive | KCNK9 uninduced 33.5%
Cc1sc2ncnc(N3CCC(C(=O)Nc4cc(Cl)ccc4Cl)CC3)c2c1C	KCNK3 block -10, KCNQ1 block 11 | KCNQ1 inh valid 71.0 | CHO KCNQ1 ctr inactive | KCNQ2 spec 123.0% | KCNQ1-KCNE1 inh 99.0% | KCNK3 inh conf 127.0 | KCNK3 uninduced 0.127
c1ccc(SCCN2CCN(c3ccccc3)CC2)cc1	none | KCNK9 inh conf inactive | Kir21 sel inactive | KCNK9 uninduced inactive
Cc1cc(C(=O)OCC(=O)N2CCc3ccccc32)ccc1[N+](=O)[O-]	none (no result: KCNQ1 act, hERG rescue, KCNQ1 block, Kir21 inh, KCNK9 inh-1)
O=[N+]([O-])c1cccc(-c2csc(Nc3ccccc3)n2)c1	KCNK3 block -14 | hERG inh inactive | KCNK9 inh-2 inactive | Kir2-1 patch inh inactive | KCNK3 inh conf 124 | KCNK3 uninduced 0.14

Compound activity: PubChem BioAssay, Johns Hopkins Ion Channel Center
